Source: ChEMBL document CHEMBL2434910, “Investigation of 3-aryl-pyrimido[5,4-e][1,2,4]triazine-5,7-diones as small molecule antagonists of β-catenin/TCF transcription” (Bioorg Med Chem Lett, 2013)
pIC50: −log10 of the molar value. Calls of active or inactive are those of the source. The calls are words filed in the database; no cut-off is given here.

Assays:
[1] = Metabolic stability in mouse liver microsomes assessed as compound remaining at 1 uM after 60 mins by LC-MS analysis; assay type: ADME, Microsome; settings: read-out: Stability
How it was run: (§1)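 Compound (1 μM) incubated at 37°C with mouse liver microsomes to assess metabolic stability.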

[2] = Metabolic stability in mouse liver microsomes assessed as compound remaining at 1 uM after 30 mins by LC-MS analysis; assay type: ADME, Microsome; settings: read-out: Stability; how it was run: as §1
[3] = Metabolic stability in mouse liver microsomes assessed as compound remaining at 1 uM after 10 mins by LC-MS analysis; assay type: ADME, Microsome; settings: read-out: Stability; how it was run: as §1
[4] = tested on: Liver; assay: Metabolic stability in mouse liver microsomes assessed as compound remaining at 1 uM after 3 mins by LC-MS analysis; assay type: ADME, Microsome; settings: 0.05 h; how it was run: as §1
[5] = Antagonist activity at Beta-catenin/TCF in rat IEC-6 cells assessed as inhibition of Wnt-3a-induced axin2 expression preincubated for 6 hrs followed by Wnt-3a induction measured after 12 hrs by qPCR analysis; assay type: cell-based
How it was run: (§2)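 IEC-6 rat intestinal epithelial cells given compound at a range of concentrations for 6 h, then recombinant mouse Wnt-3a (50 ng/mL) added for 12 h. Target transcript quantified by qPCR with gene-specific primers, normalised to U6. The Wnt-3a-stimulated level with no compound is set to 100%. IC50 taken from concentration-response; mean ± SEM reported where available.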

[6] = tested on: Liver; assay: Metabolic stability in mouse liver microsomes assessed as half life at 1 uM after 1 to 60 mins by LC-MS analysis; assay type: ADME, Microsome; how it was run: as §1
[7] = Antagonist activity at Beta-catenin/TCF in rat IEC-6 cells assessed as inhibition of Wnt-3a-induced lgr5 expression preincubated for 6 hrs followed by Wnt-3a induction measured after 12 hrs by qPCR analysis; assay type: cell-based; how it was run: as §2
[8] = tested on: IEC-6; assay: Antagonist activity at Beta-catenin/TCF in rat IEC-6 cells assessed as inhibition of Wnt-3a-induced axin2 expression up to 0.7 uM preincubated for 6 hrs followed by Wnt-3a induction measured after 12 hrs by qPCR analysis; assay type: cell-based; how it was run: as §2
[9] = tested on: IEC-6; assay: Antagonist activity at Beta-catenin/TCF in rat IEC-6 cells assessed as inhibition of Wnt-3a-induced lgr5 expression up to 0.7 uM preincubated for 6 hrs followed by Wnt-3a induction measured after 12 hrs by qPCR analysis; assay type: cell-based; how it was run: as §2
[10] = tested on: RKO; assay: Antiproliferative activity against human RKO cells assessed as inhibition of colony formation at 0.3 to 0.5 uM after 2 weeks by crystal violet staining-based assay; assay type: functional, cell-based
How it was run: (§3)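 Cells seeded in medium with 10% serum containing the test compound, kept in the dark; surviving colonies counted two weeks after plating. Colony counts are from two independent experiments at each concentration, each run in triplicate.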

[11] = tested on: DLD-1; assay: Antiproliferative activity against human DLD1 cells assessed as inhibition of colony formation at 0.3 to 0.5 uM after 2 weeks by crystal violet staining-based assay; assay type: functional, cell-based; how it was run: as §3
[12] = tested on: IEC-6; assay: Antagonist activity at Beta-catenin/TCF in rat IEC-6 cells assessed as inhibition of Wnt-3a-induced axin2 expression up to 1.2 uM preincubated for 6 hrs followed by Wnt-3a induction measured after 12 hrs by qPCR analysis; assay type: cell-based; how it was run: as §2
[13] = tested on: IEC-6; assay: Antagonist activity at Beta-catenin/TCF in rat IEC-6 cells assessed as inhibition of Wnt-3a-induced lgr5 expression up to 1.2 uM preincubated for 6 hrs followed by Wnt-3a induction measured after 12 hrs by qPCR analysis; assay type: cell-based; how it was run: as §2
[14] = tested on: IEC-6; assay: Antagonist activity at Beta-catenin/TCF in rat IEC-6 cells assessed as inhibition of Wnt-3a-induced axin2 expression up to 69 uM preincubated for 6 hrs followed by Wnt-3a induction measured after 12 hrs by qPCR analysis; assay type: cell-based; how it was run: as §2
[15] = tested on: IEC-6; assay: Antagonist activity at Beta-catenin/TCF in rat IEC-6 cells assessed as inhibition of Wnt-3a-induced lgr5 expression up to 69 uM preincubated for 6 hrs followed by Wnt-3a induction measured after 12 hrs by qPCR analysis; assay type: cell-based; how it was run: as §2
[16] = tested on: DLD-1; assay: Downregulation of cyclin D1 protein level in human DLD1 cells at 3 to 10 uM after 20 hrs by Western blotting analysis; assay type: functional, cell-based
How it was run: (§4)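 DLD-1 colorectal cancer cells treated with compound for 20 h in the dark. β-Catenin (free and total pools) and cyclin D1 protein levels assessed by Western blot.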

[17] = tested on: DLD-1; assay: Downregulation of total beta-catenin protein level in human DLD1 cells at 3 to 10 uM after 20 hrs by Western blotting analysis; assay type: functional, cell-based; how it was run: as §4
[18] = tested on: IEC-6; assay: Antagonist activity at Beta-catenin/TCF in rat IEC-6 cells assessed as inhibition of Wnt-3a-induced axin2 expression up to 179 uM preincubated for 6 hrs followed by Wnt-3a induction measured after 12 hrs by qPCR analysis; assay type: cell-based; how it was run: as §2
[19] = Downregulation of free beta-catenin protein level in HEK293T cells after 3 hrs by Western blotting analysis in presence of dominant negative beta-TrCP; assay type: functional, cell-based; settings: Homo sapiens; HEK-293T
[20] = Downregulation of free beta-catenin protein level in HEK293T cells after 3 hrs by Western blotting analysis in presence of GSK3-beta antagonist SB216763 and proteasome inhibitor MG-132; assay type: functional, cell-based; settings: Homo sapiens; HEK-293T
[21] = tested on: HEK-293T; assay: Effect on total beta-catenin protein level in HEK293T cells at 1 to 10 uM after 3 hrs by Western blotting analysis in presence of GSK3-beta antagonist SB216763; assay type: functional, cell-based; settings: Homo sapiens
How it was run: (§5)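 HEK293T cells treated with 5 μM SB216763 (GSK3β antagonist) together with various concentrations of compound, in the dark. Free and total β-catenin protein assessed by Western blot.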

[22] = tested on: SW480; assay: Downregulation of axin2 protein level in human SW480 cells after 20 hrs by Western blotting analysis; assay type: functional, cell-based
[23] = tested on: SW480; assay: Downregulation of free beta-catenin protein level in human SW480 cells at 3 to 10 uM after 20 hrs by Western blotting analysis; assay type: functional, cell-based
[24] = tested on: SW480; assay: Downregulation of total beta-catenin protein level in human SW480 cells at 3 to 10 uM after 20 hrs by Western blotting analysis; assay type: functional, cell-based
[25] = Downregulation of free beta-catenin protein level in HEK293T cells at 1 to 10 uM after 3 hrs by Western blotting analysis in presence of GSK3-beta antagonist SB216763; assay type: functional, cell-based; settings: Homo sapiens, HEK-293T; how it was run: as §5
[26] = tested on: DLD-1; assay: Downregulation of free beta-catenin protein level in human DLD1 cells at 3 to 10 uM after 20 hrs by Western blotting analysis; assay type: functional, cell-based; how it was run: as §4
[27] = tested on: RKO; assay: Antiproliferative activity against human RKO cells assessed as inhibition of colony formation at 1 to 3 uM after 2 weeks by crystal violet staining-based assay; assay type: functional, cell-based
How it was run: (§6)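 Colony formation assay. DLD-1 (bi-allelic APC mutation) and RKO (no β-catenin dysregulation) colon cancer cells seeded in medium with 10% serum containing compound. Surviving colonies visualised and counted two weeks after plating. Two independent experiments per concentration, each in triplicate. Compound incubations carried out in the dark.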

[28] = tested on: DLD-1; assay: Antiproliferative activity against human DLD1 cells assessed as inhibition of colony formation at 1 to 3 uM after 2 weeks by crystal violet staining-based assay; assay type: functional, cell-based; how it was run: as §6

Structure (SMILES): CCN(CC)CCOc1ccc(-c2nc3c(=O)n(C)c(=O)nc-3n(-c3ccccc3)n2)cc1
- remaining at 1 h, 1 µM [1]: 31.8%
- remaining at 0.5 h, 1 µM [2]: 70.7%
- remaining at 10 min, 1 µM [3]: 92.2%
- Stability [4]: 110%
- pIC50 [5]: 6.52
- t1/2 [6]: 34.7 min
- pIC50 [7]: 6.59

Structure (SMILES): CCN(CC)CCOc1ccc(-c2nc3c(=O)n(C)c(=O)nc-3n(C)n2)cc1
- inhibition [8]: inactive
- inhibition [9]: inactive

Structure (SMILES): Cn1ncnc2c(=O)n(C)c(=O)nc1-2
- inhibition [10]: Active
- inhibition [11]: Active
- pIC50 [5]: 6.48
- pIC50 [7]: 6.54

Structure (SMILES): COc1ccc(-c2nc3c(=O)n(C)c(=O)nc-3n(CCO)n2)cc1
- inhibition [12]: inactive
- inhibition [13]: inactive

Structure (SMILES): CCN(CC)CCOc1ccc(-c2nnc3c(n2)c(=O)n(C)c(=O)n3C)cc1
- inhibition [14]: inactive
- inhibition [15]: inactive

Structure (SMILES): COc1ccc(-c2nc3c(=O)n(C)c(=O)nc-3n(C)n2)cc1
- Activity [16]: Active
- Activity [17]: Active
- pIC50 [5]: 5.57
- pIC50 [7]: 5.82

Structure (SMILES): CCN(CC)CCOc1ccc(-c2nnc3c(n2)c(=O)n(C)c(=O)n3-c2ccccc2)cc1
- inhibition [18]: Active
- pIC50 [7]: 3.78

Structure (SMILES): COc1ccc(-c2nc3c(=O)n(C)c(=O)nc-3n(-c3ccccc3)n2)cc1
- pIC50 [5]: 5.57
- pIC50 [7]: 5.68

Structure (SMILES): COc1c(C[C@@H](C)OC(=O)Oc2ccc(O)cc2)c2c3c(C[C@@H](C)OC(=O)c4ccccc4)c(OC)c(=O)c4c(O)cc(OC)c(c5c(OC)cc(O)c(c1=O)c52)c43 [CALPHOSTIN C]
- pIC50 [5]: 6.26
- pIC50 [7]: 6.41

Structure (SMILES): Cn1nc(-c2ccc(Cl)cc2)nc2c(=O)n(C)c(=O)nc1-2
- Activity [19]: Active
- Activity [20]: inactive
- Activity [21]: inactive
- Activity [22]: Dose-dependent effect
- Activity [23]: Active
- Activity [24]: Active
- Activity [25]: Active
- Activity [26]: Active
- inhibition [27]: Active
- inhibition [28]: Active
- Activity [16]: Active
- Activity [17]: Active
- pIC50 [5]: 5.75
- pIC50 [7]: 5.82

Structure (SMILES): Oc1nc(-c2ccc(C(F)(F)F)cc2)nc2c1CSCC2
- pIC50 [5]: 6.19
- pIC50 [7]: 5.54
